# Results of several laboratories.
# Each line is one published result; the experiments were not run side by side.
# Target: Serine/threonine-protein kinase Nek7 (NEK7, Homo sapiens, UniProt Q8TDX7)
SMILES,read-out,method,tested at,remaining binding [%]
C[C@@H]1CCN(c2nccc(-c3cnn4ncccc34)n2)C1,binding,,1 µM,89
FC(F)(F)Oc1cccc(-c2cnc3ccc(-c4ccncc4)nn23)c1,cell-free assay,competition with immobilised ligand,5 µM,91
COc1cc(-c2cn(C3CCc4ccccc4N(CC(F)(F)F)C3=O)nn2)ccc1-n1ccc(C)n1 (centres unmarked),cell-free assay,competition with immobilised ligand,1 µM,100
O=C(c1ccc(Nc2nccc(-c3cc4ccccc4s3)n2)cc1)N1CCC(N2CCCC2)CC1,binding,competition with immobilised ligand,1 µM,79
CC(C)CC(=O)N1CCc2nc(-c3ccc(Br)cc3)nc(N(C)Cc3ccccc3)c2C1,cell-free assay,competition with immobilised ligand,0.1 µM,100
COc1cnc(Nc2cccc(S(N)(=O)=O)c2)nc1N1CCN(c2ccccc2)C(=O)C1,binding,competition with immobilised ligand,1 µM,91
O=C(NCCCC1CCCCC1)c1ccc(CNC(=O)c2cnn(-c3ccccc3)c2C(F)(F)F)cc1,cell-free assay,competition with immobilised ligand,0.1 µM,97
CNC(=O)[C@@H]1CC[C@@H](n2c(-c3ccc4cnccc4c3)nc3ccc(C(=O)NCc4cccc(C(N)=O)c4)cc32)C1,binding,competition with immobilised ligand,1 µM,92
C[C@@H](c1ccc(-n2cnc3c(N)ncnc32)cc1)N1CCc2nn(C)c(Cc3ccccc3)c2C1=O,binding,competition with immobilised ligand,0.1 µM,94
O=C(c1ccc(Nc2ncc(Cl)c(-c3ccc(Cl)s3)n2)cc1)N1CCC(N2CCCC2)CC1,binding,competition with immobilised ligand,1 µM,1.4
O=C(NCC1CCOCC1)c1n[nH]cc1NC(=O)c1c(F)cccc1F,binding,competition with immobilised ligand,1 µM,93
CN(c1nccc(-c2cnn3ncccc23)n1)C1CC1,binding,,1 µM,100
COc1ccc2c(c1)O[C@@H](c1ccc(OC)c(OC)c1)C[C@H]2NC(=O)C1(c2ccc3c(c2)OC(F)(F)O3)CC1,cell-free assay,competition with immobilised ligand,1 µM,100
CN(C)c1nccc(-c2cnc3ncccn23)n1,binding,,1 µM,90
COc1cc(Nc2nccc(-c3cnn4nc(OC)ccc34)n2)cc(C(F)(F)F)c1,binding,competition with immobilised ligand,1 µM,40
N[C@H]1CCN(c2nccc(-c3cnn4ncccc34)n2)C1,binding,,1 µM,100
Cc1nc(C2CCN(C(=O)c3ccc(OC(F)(F)F)cc3N)CC2)c2ncc(N3CCN(C)CC3)cc2n1,cell-free assay,competition with immobilised ligand,1 µM,100
Cc1cnn2ncc(-c3ccnc(N(C)C)n3)c2c1,binding,,1 µM,100
Cc1cnc(Nc2ccc(C(=O)N3CCC(N4CCCC4)CC3)cc2)nc1-c1cc2ccccc2s1,binding,competition with immobilised ligand,1 µM,0.7
CC(=O)N1CCC(c2ccc(C(=O)NC3=NCCN3)cc2C(F)(F)F)CC1,cell-free assay,competition with immobilised ligand,1 µM,100
CN(CCCC(F)(F)F)c1nccc(-c2cnn3ncccc23)n1,binding,,1 µM,100
CS(=O)(=O)N1CCCC(NC(=O)[C@H](CCC2CCCCC2)NC(=O)c2ccc(CNc3ncnc4c3nnn4-c3ccccc3)cc2)C1 (some centres unmarked),cell-free assay,competition with immobilised ligand,0.1 µM,88
CN(C)c1ncc(F)c(-c2cnn3ncccc23)n1,binding,,1 µM,95
